# Data taken from PubChem BioAssay.
# A number with no mark means an inactive call. Results filed as inconclusive are left out. Active and inactive are the calls of the source.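 Rule for the calls, unless noted: active = viability at or below 27.92% in each of two runs, the all-compound median minus 4 SD; inconclusive = no clear call, values can overlap the other calls; inactive = the rest.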
# Experiments:
# [1] = S. cerevisiae growth inhibition in permissive medium (OD615), pilot counter-assay for S. cerevisiae lifespan shortening project, permissive growth control (AID 705;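 active = growth inhibition above 25% in both replicates, a cutoff set 3 SD above the mean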); conditions: OD615, 24 h, at 10 µM, hits give high values
# Method in brief: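 Material: engineered DeaD yeast; Compound: one dose 10 µM, DMSO 0.25% final; Detection: absorbance (optical density) at 615 nm; Buffer or medium: permissive raffinose/galactose medium; Timing: 24 h exposure, 30 °C.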
# [2] = S. cerevisiae growth inhibition in restrictive medium, OD615, pilot screen, restrictive growth control, yeast lifespan reduction project (AID 706;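 active = growth inhibition above a set limit, 3 SD over mean compound inhibition, in both replicates, cut at about 43% in these data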;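 note: modified DeaD lifespan yeast strain shifted to restrictive glucose medium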); conditions: OD615, 48 h, at 10 µM, hits give high values
# Method in brief: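 Buffer or medium: restrictive glucose medium (CSMM-D); test system: modified S. cerevisiae; doses: single dose of 10 µM compound final, 0.25% DMSO; schedule: 48 h compound exposure at 30 °C; detection: absorbance (optical density) measured at 615 nm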
# [3] = doxorubicin toxicity protection in MRP-1 cells – H69AR cells, CellTiter-Glo, duplicate, MRP-1 activator project, pilot screen (AID 807;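 active = viability increase at or above a cutoff of the median across tested compounds plus 3 SD, cut at about 8.5% in these data, passing the limit was not always enough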;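 note: compound pretreatment 18-22 h then 72 h combined with doxorubicin; 0% = doxorubicin alone and 100% = vehicle without doxorubicin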); conditions: H69AR viability with doxorubicin, CellTiter-Glo luminescence; at 10 µM; hits give high values
# [4] = viability of HCT116 without oncogenic beta-catenin – human colon tumor cells, pilot screen (AID 823;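 active = cell viability at or below a set limit in both duplicate runs, the limit being the all-compound median minus 4 SD, cut at about 23% in these data, passing the limit was not always enough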;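 note: 0% = wells killed by 20 µM Hyamine and 100% = untreated DMSO cell wells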); conditions: HCT116 beta-catenin knockout viability, CellTiter-Glo, 60 h; at 10 µM; hits give low values
# [5] = viability of PTEN-null HCT116 cells – cell-based, HCT116 clonal line, CellTiter-Glo, pilot screen (AID 824); conditions: HCT116 PTEN-deleted viability, 60 h, at 10 µM, hits give low values;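 note: 0% = 20 µM Hyamine control and 100% = vehicle cell control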
# [6] = RAM pathway blockade in budding yeast – dse1pr::URA3 reporter, 5-FOA selection, pilot screen (AID 869;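 active = inhibition over a set limit, the all-compound mean plus 3 SD, in both replicate runs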;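 note: 0% = DMSO wells with no growth and 100% = 10 µM 1-NA-PP1 with full growth; RAM network block rescues cells from 5-FOA so hits raise OD615 growth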); conditions: S. cerevisiae dse1pr::URA3 5-FOA growth, OD615, 2 d; at 10 µM; hits give high values; strain carries analog-sensitive mutant Cbk1 kinase
# [7] = RAM signaling pathway blockade in yeast – S. cerevisiae, Pdr1DBD-CYC8 efflux-inhibited sensitized strain, primary screen (AID 1298;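 active = RAM network inhibition above 8.4% in each of two replicates, 3 SD over the compound average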;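 note: 0% = DMSO untreated cells without growth and 100% = 10 µM 1-NA-PP1 full growth; higher means more yeast growth rescued from 5-FOA killing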); conditions: S. cerevisiae cbk1-as DSE1-URA3 strain, 5-FOA growth OD615, 2 d; at 50 µM; hits give high values
SMILES,growth inhibition [1] [%],growth inhibition [2] [%],viability increase [3] [%],viability [4] [%],viability [5] [%],inhibition [6],RAM network inhibition [7] [%]
Cc1ccc2c(c1)C1(C(=O)N2C)N2CC3(C)CN1CC(C)(C2)C3=O (configuration not stated),6.63,0.76,-2.2,99.1,99,1.27%,0.11
COC(=O)C1C(=O)c2c([nH]c(C(=O)OC3CCCCC3)c2C)CC1C (configuration not stated),-2.87,2.14,2.69,107,104,0.105%,2.04
COc1ccccc1N(C(=O)NCc1ccccc1)C1=NCC(C)S1 (configuration not stated),-16,-11.9,-3.44,93.4,89.2,2.22%,7.42
COc1ccc(CC(NC(=O)c2ccccc2)C(=O)NCC(=O)O)cc1 (configuration not stated),-3.04,-2.91,-0.14,95.2,101,1.44%,-0.37
O=C1c2ccccc2C(Nc2ccc3c(c2)OCCO3)N1c1ccc(Cl)cn1 (configuration not stated),-12.2,3.92,1.76,81.7,75.2,1.83%,9.61
O=C(CC1SC(=Nc2ccccc2)N(CCCCO)C1=O)NCc1ccccc1 (configuration not stated),-5.1,-5.89,-2.74,89.5,86.4,0.065%,5.21
Cc1[nH]c(C)c2c(=O)n(-c3ccccc3)ncc12,-19.9,-17.5,0.12,101,102,1.31%,2.55
O=C1CC2CS(=O)(=O)CC2N1C1CCCCC1 (configuration not stated),-8.38,-13.2,-0.5,107,96,0.495%,2.85
O=C(Cn1c(=O)oc2cc(S(=O)(=O)N3CCCC3)ccc21)N1CCN(c2ccccn2)CC1,4.62,6.56,0.96,90,92.5,2.1%,6.22
O=C(CSc1nnc(Cn2c(=O)sc3ccccc32)n1-c1ccccc1)N1CCCCCC1,-11.3,-4.95,-2.95,91.7,81.7,2.22%,6.65
Cc1cccc(-n2ncc3c(N(C)C4CCCCC4)ncnc32)c1,4.55,23,2.07,84.7,85.8,-1.19%,3.02
CC(C)(C)n1nc2c(c1NC(=O)Cc1cccs1)CSC2,-8.2,12.2,-1.56,93.8,92.4,0.95%,0.94
CCOC(=O)c1sc(NC(=O)c2ccco2)nc1C,-9.56,-2.94,-1.31,94.5,91.8,1.66%,3.98
NC(=O)NC1CCCc2c1[nH]c1ccc(Cl)cc21 (configuration not stated),1.64,3.78,0.04,89.9,87.3,1.15%,0.26
COc1ccc(N2CCC(CNC(=O)Nc3ccc(C)c(C)c3)C2)cc1 (configuration not stated),-8.33,-2.14,1.23,91.2,74.8,0.77%,2.95
CC(C)Cc1cc(C(=O)Nc2ccc(F)cc2F)no1,-18.9,-23.4,1.32,100,98.6,0.505%,0.21
COC(=O)c1ccc(OC(=O)c2nn(C)cc2Cl)c(OC)c1,-0.14,10.2,-5.78,101,95.5,-0.22%,-0.57
Clc1ccc(OCc2nnc(-c3ccccc3Br)o2)c(Cl)c1,-11.4,-17,-0.17,95.9,89.3,6% (active),14

SMILES,growth inhibition [1] [%],growth inhibition [2] [%],viability increase [3] [%],viability [4] [%],viability [5] [%],inhibition [6],RAM network inhibition [7] [%]
NC(=O)c1cc(Cl)cn(-c2ccccc2)c1=O,-13,-5.85,-0.12,99.7,95,1.81%,4.23
COc1ccccc1NC(=O)CSc1nc2ncccc2[nH]1,-4.5,17.8,-1.01,101,98.2,0.975%,3.83
O=C(NCC1COc2ccccc2O1)C1CCC(CNc2c(N3CCCCC3)c(=O)c2=O)CC1 (configuration not stated),-8.76,-9.54,0.01,88.6,86.4,2.89%,4.02
CCOC(=O)Cn1c(=O)oc2cc(S(=O)(=O)Nc3cc(Cl)ccc3OC)ccc21,-2.69,-4.88,-2.35,91.9,89,0.525%,4.96
O=C(Nc1ccc(Oc2ccc(NC(=O)C3CCCO3)cc2)cc1)C1CCCO1 (configuration not stated),-2.75,-11,-5.07,85.7,96.7,3.62%,-0.11
O=C(Cc1cc(=O)[nH]c(=O)[nH]1)N1CCN(C(=O)c2ccco2)CC1,-10.2,-26.6,-2.96,95.6,95.6,0.59%,1.53
Cn1c(CNC(=O)c2ccc(F)cc2)nc2ccccc21,-0.44,-5.71,-2.48,99.5,102,0.325%,3.67
O=C(Cn1cnc2c(nnn2-c2ccccc2)c1=O)N1CCC(Cc2ccccc2)CC1,7.29,9.16,-1.56,91.4,85.3,2.19%,7.33
COc1cc(CN2CCN(CCOCCO)CC2)cc(OC)c1OC,-9.5,-8.52,0.51,94.5,96.8,1.11%,4.96
NC(=O)C1CCN(C(=O)c2ccc(CS(=O)(=O)c3c(Cl)cccc3Cl)o2)CC1,-1.46,-0.415,-0.98,109,98.3,1.49%,1.38
CCn1c(=O)cc(O)c2ccccc21,1.77,-10.1,-1.68,99,94,2.01%,1.28
c1ccc(N(c2ccccc2)c2nc(N3CCOCC3)nc(N3CCOCC3)n2)cc1,4.5,-1.27,-3.09,92.2,89.9,4.5%,3.75
COc1ccc(-n2c(Cn3c(=O)sc4ccccc43)nnc2SCC(N)=O)cc1,-10.9,-0.695,0.09,101,101,1.29%,0.06
Cn1cnnc1SCC(=O)Nc1ccccc1,-6.99,-16.3,2.03,100,102,-0.32%,1.79
O=C(N[C@@H](Cc1ccccc1)C(=O)O)c1cccnc1,-5.99,-10.1,0.01,96.1,96.2,2.62%,6.61
COC(=O)c1cc(OC)c(OC)cc1NC(=O)C1CCCO1 (configuration not stated),-6.67,1.77,-0.93,105,99.8,0.545%,4.85
Cn1c(SCC(=O)Nc2ccccc2F)nnc1-c1cccnc1,-5.35,-5.78,-0.11,100,92.8,1.01%,-1.31
CC(=O)Nc1cc2ccc(OC(C)=O)cc2oc1=O,-15.3,-13.9,-4.23,107,93.8,1.62%,0.82
